Assay outcomes: PubChem, NMMLSC
MEKK3 PB1 HTS: MEKK3-MEK5 PB1 interaction, increase or decrease; Q99759; bead-based flow cytometry, Alexa488-MEK5 binding to MEKK3; actives lie on both sides; 0 = blocked by unlabeled MEK5, 100 = vehicle; binding response (% of control), % at 10 µM; hit rate 1.4% among 290,000; AID 1529;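 active = binding response more than 3 SD above or below the average of its plate-row segment, actives on both sides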;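 note: Alexa488 bead fluorescence after subtracting the streptavidin-only scavenger bead signal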
Target sequence (Q99759 whole entry, looked up): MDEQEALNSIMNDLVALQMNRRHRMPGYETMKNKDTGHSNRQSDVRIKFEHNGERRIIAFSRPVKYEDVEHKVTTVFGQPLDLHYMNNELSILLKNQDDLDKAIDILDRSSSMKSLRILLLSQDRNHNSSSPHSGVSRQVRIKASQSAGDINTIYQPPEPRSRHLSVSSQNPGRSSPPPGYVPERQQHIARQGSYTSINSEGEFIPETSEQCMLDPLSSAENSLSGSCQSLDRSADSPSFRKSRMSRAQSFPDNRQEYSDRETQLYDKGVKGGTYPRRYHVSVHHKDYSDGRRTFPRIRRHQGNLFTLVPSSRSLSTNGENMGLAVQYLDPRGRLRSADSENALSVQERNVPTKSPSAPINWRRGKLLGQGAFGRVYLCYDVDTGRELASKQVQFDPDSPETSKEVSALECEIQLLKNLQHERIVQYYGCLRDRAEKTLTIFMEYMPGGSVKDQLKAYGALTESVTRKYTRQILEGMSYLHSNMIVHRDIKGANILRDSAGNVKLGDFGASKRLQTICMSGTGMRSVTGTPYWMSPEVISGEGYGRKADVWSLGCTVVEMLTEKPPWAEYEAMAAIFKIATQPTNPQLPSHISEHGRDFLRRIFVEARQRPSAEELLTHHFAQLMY
MEKK2mut PB1 HTS: signal of MEK5 binding to mutant human MEKK2 PB1 domain; percent response, % at 10 µM; AID 1530; hit rate 0.35% among 290,000; bead flow cytometry, Alexa488-MEK5 binding to MEKK2 mutant; in the data active = percent response above about 24%, passing the limit was not always enough
MEKK2 WT-MEK5: raises or lowers MEK5 binding to wildtype human MEKK2 PB1 domain; Q9Y2U5; bead flow cytometry, Alexa488-MEK5 binding to MEKK2 WT; actives lie on both sides; binding response (% of control), % at 10 µM; hit rate 1.1% among 290,000; AID 1531; in the data active = binding response below about 67% or above about 130%
Arrestin-AP2 inh: inhibitors of human beta-arrestin and AP2 interaction. FITC-arrestin peptide / GST-AP2 beads, flow cytometry; AP2 beta2 appendage carries R879A mutation. inhibition, % at 10 µM. hit rate 0.31% among 340,000. AID 504490;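 active = inhibition above a set limit, near 3 SD of compounds lacking own fluorescence, cut at about 54% in these data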
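Measured by: flow cytometry, FL1 (488/535 nm); Material: AP2 appendage R879A on GSH beads; Evaluation: percent response; Timing: pre-incubation 12 min, peptide binding 1 h, room temperature; Also added: 50 nM FITC-arrestin peptide; Medium: PBS with 0.05% Tween 20 and 0.1% BSA.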
MEKK2wt confirm: raises or lowers MEK5 binding to wildtype human MEKK2, retest; shares compounds with MEKK3 PB1 HTS; bead flow cytometry, Alexa488-MEK5 binding to MEKK2 WT; actives lie on both sides; binding response (% of control), % at 10 µM; hit rate 2.4% among 5,900; AID 1892; in the data active = binding response below about 16% or above about 210%; inactive = in between
MEKK2mut-MEK5: signal of MEK5 binding to mutant human MEKK2, retest; shares compounds with MEKK3 PB1 HTS; bead flow cytometry, Alexa488-MEK5 binding to MEKK2 mutant; percent response, % at 10 µM; hit rate 2% among 5,900; AID 1893; in the data active = percent response mostly above about 71%, no sharp cut-off; inactive = mostly below about 38%;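 note: higher means compound restores mutant binding toward wildtype level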
MEKK3 confirm: confirmation of inhibitors of MEK5 binding to human MEKK3. shares compounds with MEKK3 PB1 HTS. bead flow cytometry, Alexa488-MEK5 binding to MEKK3; hits give low values. binding response (% of control), % at 10 µM. hit rate 1.8% among 5,900;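 active = binding response below 72% of control, or above a set upper limit, though filed actives all read lower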;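 note: lower values mean stronger disruption of MEK5 binding to MEKK3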
A number is an active result; - = inactive; . = no result given; ! = not active in a repeat; [ ] = remark or other dose. Only some compounds are listed: those with a hit (about 2.3% of all), similar ones and a draw of the others.

SMILES	MEKK3 PB1 HTS	MEKK2mut PB1 HTS	MEKK2 WT-MEK5	Arrestin-AP2 inh	MEKK2wt confirm	MEKK2mut-MEK5	MEKK3 confirm
NC1=NC[C@H](Cc2ccc(O)cc2)N1CCc1cccc2ccccc12	-	50	152	-	-	-	-
Cc1ccc2cc(C3CC(c4ccco4)=NN3S(C)(=O)=O)c(Cl)nc2c1 (configuration not stated)	-	-	-	-	.	.	.
COc1ccc(N2CCN(C(=O)CSc3nnc4c(C)cc5ccc(C)c(C)c5n34)CC2)cc1	36.0[inhibitor]	-	-	-	-	-	-
CC1=C(C)Cc2c(OC(=O)c3ccccc3)ccc(OC(=O)c3ccccc3)c2C1	42[inhibitor]	-	-	.	-	-	-
CCCCn1c(N)c(N(CC)C(=O)C2COc3ccccc3O2)c(=O)[nH]c1=O (configuration not stated)	.	.	.	-	.	.	.
CCCCCc1ccc(OCCCC[n+]2ccc(C)cc2)c(CCCCC)c1	-	-	186.0	-	-	-	-
c1ccc(C2CCC(N3CCNCC3)CC2)cc1 (configuration not stated)	-	-	-	-	.	.	.
COc1ccccc1/C=N/NC(=O)CNC(=O)c1ccc(S(=O)(=O)N2CCCC2)cc1	-	-	-	-	.	.	.
O=C(c1nn(-c2ccccc2)c(=O)c2ccccc12)N1CCN(c2ncccn2)CC1	-	-	-	-	.	.	.
CCOC(=O)/C(=C/C=C1\Sc2cc(C)c(C)cc2N1CC)C(C)=O	-	-	42.0[inhibitor]	-	-	-	-
COc1cc(C)ccc1OCCOCCOc1cc(C)c(C)cc1Br	134	-	-	-	-	-	-
CC1CCN(c2nc(N3CCCCC3)nc(N3CCCCC3)n2)CC1	-	-	-	-	.	.	.
COCCCn1c(=O)c2sccc2n(Cc2ccc(C)cc2)c1=O	-	-	-	-	.	.	.
O=[N+]([O-])c1cccc(S(=O)(=O)N2CCCC2)c1	15[inhibitor]	90	.	-	-	-	-
O=C(c1nn(-c2ccccc2)c(=O)c2ccccc12)N1CCN(c2ccccn2)CC1	66.0[inhibitor]	-	-	-	-	-	-
COc1cccc(C(=O)COC(=O)c2n[nH]c(=O)c3ccccc23)c1	60[inhibitor]	-	-	-	-	-	-
Cc1[nH]nc(SCC(=O)NCc2ccc(F)cc2)c1[N+](=O)[O-]	131	-	-	-	-	-	-
CC(C)(C)c1cc(NCCCn2ccnc2)n2ncc(-c3ccccc3)c2n1	-	-	145.0	-	-	-	-
Cc1ccc2cc(CN(Cc3nnnn3C3CCCCC3)CC3CCCO3)c(=O)[nH]c2c1 (configuration not stated)	1.0[inhibitor]	-	-3.0[inhibitor]	-	-	-	-
CCOCCCNC(=O)C(NC(=O)c1ccc2c(c1)OCO2)c1ccc(OC)cc1 (configuration not stated)	-	-	-	-	.	.	.
CCc1nccn1-c1cc(C(C)(C)C)nc2c(-c3ccc(Cl)cc3)cnn12	151.0	-	-	-	-	-	-
Cc1ccc(NC(=O)CSc2nnc(-c3cccnc3)s2)cc1	8.0[inhibitor]	-	-	-	-	-	-
Cc1ccsc1C(=O)Nc1ccc2c(c1)OCCO2	138.0	-	-	-	-	-	-
Clc1ccccc1N1CCN(Cc2c[nH]c3ccccc23)CC1	.	.	.	-	.	.	.
OCc1cc(C(O)CNCCCCCCOCCCCc2ccccc2)ccc1O (configuration not stated)	-	-	144!	-	-	-	-
SMILES	MEKK3 PB1 HTS	MEKK2mut PB1 HTS	MEKK2 WT-MEK5	Arrestin-AP2 inh	MEKK2wt confirm	MEKK2mut-MEK5	MEKK3 confirm
COc1ccc(C(=O)Nc2nc3ccccc3s2)c(OC)c1	-	-	-	-	.	.	.
COC1=C/C(=C/c2c(N)n3nc(CC(=O)N4CCCC4)sc3nc2=O)C=CC1=O	-	-	-	-	.	.	.
CC(=O)c1ccc(NC(=O)N2C3CCC2CC(O)(c2cccnc2)C3)cc1 (configuration not stated)	-	-	-	-	.	.	.
c1cncc(Nc2nc(-c3ccncc3)cs2)c1	-	-	-	-	.	.	.
CCN(CC)S(=O)(=O)c1cc(C(=O)Nc2cc(Cl)ccc2N2CCN(C)CC2)ccc1Cl	-	-	161	-	-	-	-
COc1ccc(NC(=O)CCCCC(=O)Nc2ccc(OC)cc2OC)c(OC)c1	.	.	.	-	.	.	.
CC1(C)CC(=O)C(Sc2ccc(Br)cc2)=C(O)C1	73[inhibitor]	-	-	-	-	-	-
CSCCNC(=O)Nc1c(-c2c(Cl)cccc2Cl)noc1C	67[inhibitor]	-	-	-	-	-	-
CN(CC(O)Cn1c2ccccc2c2ccccc21)S(C)(=O)=O (configuration not stated)	-	-	-	-	.	.	.
COc1ccc(/C=C2\SC(=O)N(CCCC(=O)Nc3cc(Cl)ccc3C(=O)O)C2=O)cc1	.	.	.	-	.	.	.
CN1CCN(Cn2cc(/C=C/C(=O)c3ccccc3)c3ccccc32)CC1	-	-	142.0	-	-	-	-
COc1ccccc1CN1CCNC(=O)C1CC(=O)NCCC1=CCCCC1 (configuration not stated)	-	-	-	-	.	.	.
COc1ccc(C)cc1N(C(=O)COc1cccc(F)c1)c1nc2ccccc2s1	143	-	-	-	-	-	-
O=C1CC/C=C\C[C@@H](CC(=O)N(CCO)Cc2ccccc2)C(=O)N[C@H](Cc2c[nH]c3ccccc23)CO1	.	.	.	-	.	.	.
CCCCCCCCCC[N+](C)(C)CC/C=C1/c2ccccc2Sc2ccc(Cl)cc21	-	147.0	291.0	-	321.0	172.0	-
CC(C(=O)NCCSCc1cccc(Cl)c1)N(c1ccccc1)S(C)(=O)=O (configuration not stated)	-	-	-	-	.	.	.
O=c1c2ccccc2c(C=NC2CCN(Cc3ccccc3)CC2)c(O)n1Cc1ccc2c(c1)OCO2	-	-	154	.	-	-	-
O=C(/C=C/c1cn(CC(O)CN2CCCCC2)c2ccccc12)c1ccccc1 (configuration not stated)	-	-	141.0	-	-	-	-
CN(C)CCCn1c(SCC(=O)Nc2nc(-c3cccc(Br)c3)cs2)nc2ccccc2c1=O	128.0	55.0	265.0	-	272.0	166.0	-
COC(=O)[C@@H](Cc1c[nH]c2ccccc12)NC(=O)CCC(=O)c1ccc(F)cc1	-	-	-	-	.	.	.
